Blank lines part the entries; values can stand above or below the molecule they belong to.
Experiments:
Liver microsome [1] = assay: Stability in rat liver microsomes assessed as compound remaining; format: ADME
Liver = assay: Stability in mouse liver microsomes assessed as compound remaining; format: ADME
[2] = Permeability of the compound by PAMPA; format: physicochemical; conditions: read-out: permeability
[3] = Apparent permeability from apical to basolateral side of human Caco2 cells; format: ADME, cell-based; conditions: Caco-2
[4] = Apparent permeability from basolateral to apical side of human Caco2 cells; format: ADME, cell-based; conditions: Caco-2
[5] = Aqueous solubility of the compound at pH 1; format: physicochemical
[6] = Aqueous solubility of the compound at pH 6; format: physicochemical
[7] = Cmax in CD1 mouse at 30 mg/kg, ip; format: ADME, organism-based; parameters: dose 30 mg/kg, route intraperitoneal; conditions: in vivo
How it was run: (§1)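 Mouse PK: single 30 mg/kg dose given IP as a Methocel suspension. Cmax, total AUC and t1/2 were taken from plasma exposure after dosing.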

[8] = AUC (total) in CD1 mouse at 30 mg/kg, ip; format: ADME, organism-based; parameters: dose 30 mg/kg, route intraperitoneal; conditions: plasma; how it was run: as §1
[9] = Half life in CD1 mouse at 30 mg/kg, ip; format: ADME, organism-based; parameters: dose 30 mg/kg, route intraperitoneal; conditions: in vivo; how it was run: as §1
Liver microsome [10] = assay: Stability in human liver microsomes assessed as compound remaining; format: ADME
[11] = molecular target: Tyrosine-protein kinase BTK (Homo sapiens, UniProt Q06187); assay: Inhibition of full length human wild type his-tagged BTK expressed in Sf9 cells using biotinylated peptide as substrate after 1 hr by Fluorescence assay
[12] = Selectivity ratio of IC50 for JAK2 (unknown origin) to IC50 for full length human wild type his-tagged BTK expressed in Sf9 cells
[13] = Selectivity ratio of IC50 for Flt3 (unknown origin) to IC50 for full length human wild type his-tagged BTK expressed in Sf9 cells
[14] = Selectivity ratio of IC50 for ITK (unknown origin) to IC50 for full length human wild type his-tagged BTK expressed in Sf9 cells

Sequence of Tyrosine-protein kinase BTK (Q06187 whole entry): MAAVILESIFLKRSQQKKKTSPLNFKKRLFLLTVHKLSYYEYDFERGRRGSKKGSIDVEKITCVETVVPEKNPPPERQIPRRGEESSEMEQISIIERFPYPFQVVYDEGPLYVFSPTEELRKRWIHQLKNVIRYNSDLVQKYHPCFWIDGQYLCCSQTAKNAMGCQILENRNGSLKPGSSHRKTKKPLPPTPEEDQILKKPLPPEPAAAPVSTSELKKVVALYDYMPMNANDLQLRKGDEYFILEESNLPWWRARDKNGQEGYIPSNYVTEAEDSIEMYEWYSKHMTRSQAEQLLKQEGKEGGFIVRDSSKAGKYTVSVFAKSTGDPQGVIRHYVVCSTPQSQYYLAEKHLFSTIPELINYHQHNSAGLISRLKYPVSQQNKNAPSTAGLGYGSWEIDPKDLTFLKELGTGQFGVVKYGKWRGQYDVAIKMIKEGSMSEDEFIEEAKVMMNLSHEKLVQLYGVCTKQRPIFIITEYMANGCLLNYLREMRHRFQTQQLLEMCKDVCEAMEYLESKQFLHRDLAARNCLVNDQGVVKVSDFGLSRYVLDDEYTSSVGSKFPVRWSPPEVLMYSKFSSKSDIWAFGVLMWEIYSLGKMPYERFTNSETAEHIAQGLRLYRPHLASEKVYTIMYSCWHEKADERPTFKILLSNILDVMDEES

Compound: Cc1c(NC(=O)c2ccc(C(C)(C)C)cc2)cccc1-c1nc(Nc2ccc(C(=O)N3CCOCC3)cc2)c2nc[nH]c2n1
- Stability (Liver microsome [1]): 36%
- Stability (Liver): 68%
- Papp [2]: 40.3 ×10⁻⁶ cm/s
- Papp A→B [3]: < 1.5 ×10⁻⁶ cm/s
- Papp B→A [4]: < 1.5 ×10⁻⁶ cm/s
- solubility [5]: < 1 µg/mL
- solubility [6]: < 1 µg/mL
- Cmax [7]: 3.8 µM
- AUC [8]: 32.5 µM·h
- half-life [9]: 4.3 h
- Stability (Liver microsome [10]): 14%

Compound: Cc1c(NC(=O)c2ccc(C(C)(C)C)cc2)cccc1-c1nc(Nc2ccc(C(=O)N3CCOCC3)cc2)c2ncn(CCCc3ccccc3)c2n1
- IC50 [11]: > 50 µM
- Ratio IC50 [12]: 1
- Ratio IC50 [13]: 0.1
- Ratio IC50 [14]: 1

The remaining lines, values ahead:

- IC50 [11]: 0.15 µM
Compound: Cn1cnc2c(Nc3ccc(C(=O)N4CCOCC4)cc3)nc(-c3cccc(NC(=O)c4ccc(C(C)(C)C)cc4)c3)cc21

- IC50 [11]: > 50 µM
Compound: CC(C)(C)c1ccc(C(=O)Nc2cccc(-c3nc(Nc4ccc(C(=O)N5CCOCC5)cc4)c4cccn4n3)c2)cc1

- IC50 [11]: > 50 µM
Compound: CC(C)(C)c1ccc(C(=O)Nc2cccc(-c3nccc(Nc4ccc(C(=O)N5CCOCC5)cc4)n3)c2)cc1
